From ChEMBL document CHEMBL1143182, “Design and synthesis of DPP-IV inhibitors lacking the electrophilic nitrile group” (Bioorg Med Chem, 2008)
The source made the active and inactive calls. The rule behind the calls is not given here.

Assays:
[1] = system: Rattus norvegicus; test: Inhibition of DPP4 in Sprague-Dawley rat plasma at 3 mg/kg, po after 30 mins; type: functional; conditions: 0.5 h
[2] = target: Dipeptidyl peptidase 4 (Rattus norvegicus, UniProt P14740); test: Inhibition of DPP4 in rat plasma by fluorescence assay; type: cell-free
Chain of Dipeptidyl peptidase 4 (P14740 whole entry): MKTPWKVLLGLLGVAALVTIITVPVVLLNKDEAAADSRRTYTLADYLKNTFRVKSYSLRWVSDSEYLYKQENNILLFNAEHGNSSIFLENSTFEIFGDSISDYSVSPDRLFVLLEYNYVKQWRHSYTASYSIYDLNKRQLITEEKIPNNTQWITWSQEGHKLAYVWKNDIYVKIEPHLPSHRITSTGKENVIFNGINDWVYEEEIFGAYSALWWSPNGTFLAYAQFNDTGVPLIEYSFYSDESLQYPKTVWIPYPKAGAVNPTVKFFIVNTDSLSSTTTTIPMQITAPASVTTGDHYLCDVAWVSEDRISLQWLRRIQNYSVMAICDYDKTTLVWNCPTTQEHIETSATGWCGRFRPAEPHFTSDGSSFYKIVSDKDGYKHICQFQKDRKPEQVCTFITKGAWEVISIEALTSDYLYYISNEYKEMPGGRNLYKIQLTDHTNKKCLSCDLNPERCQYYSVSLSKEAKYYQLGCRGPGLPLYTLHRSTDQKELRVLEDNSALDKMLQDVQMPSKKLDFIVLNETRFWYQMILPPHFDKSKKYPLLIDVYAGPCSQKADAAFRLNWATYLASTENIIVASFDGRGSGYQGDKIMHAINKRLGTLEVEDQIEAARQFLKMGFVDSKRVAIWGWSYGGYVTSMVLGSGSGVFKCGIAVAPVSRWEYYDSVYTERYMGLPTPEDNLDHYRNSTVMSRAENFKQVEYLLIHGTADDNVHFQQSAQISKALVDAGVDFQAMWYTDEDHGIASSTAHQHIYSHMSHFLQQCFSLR

[3] = system: Rattus norvegicus; test: Inhibition of DPP4 in Sprague-Dawley rat plasma at 3 mg/kg, po after 9 hrs; type: functional
[4] = species: Rattus norvegicus; test: Reduction in plasma glucose level in Sprague-Dawley rat by oral glucose tolerance test; type: functional, organism-based
Summary of the method: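 Male SD rats (400–460 g) fasted at least 20 h, dosed orally with 0.1, 0.3 or 1 mg/kg in 0.5% methyl cellulose (vehicle control) at −30 min. Oral glucose 1 g/kg at 0 min. Tail-vein blood at −5, 5, 10, 15, 30, 60, 120 min; plasma glucose by glucose oxidase peroxidase dye method.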

IC50 [2] | SMILES | inhibition in vivo at 3 mg/kg [1] | inhibition in vivo at 3 mg/kg [3] | Activity [4]
60 nM | Cc1nsc(N2CCN(C(=O)[C@H]3C[C@@H](C(=O)N4CCSC4)N[C@H]3C)CC2)n1 | 95% | 72% | Active
340 nM | Cc1ncc(N2CCN(C(=O)[C@@H]3CN[C@H](C(=O)N4CCCC4)C3)CC2)s1 |  |  | 
240 nM | Cc1cc(N2CCN(C(=O)[C@@H]3CN[C@H](C(=O)N4CCCC4)C3)CC2)sn1 |  |  | 
45 nM | O=C([C@@H]1CN[C@H](C(=O)N2CCCC2)C1)N1CCN(c2ncns2)CC1 | 85% | 56% | 
120 nM | CCc1nsc(N2CCN(C(=O)[C@@H]3CN[C@H](C(=O)N4CCCC4)C3)CC2)n1 | 80% | 47% | 
150 nM | O=C([C@@H]1CN[C@H](C(=O)N2CCCC2)C1)N1CCN(c2nc(-c3ccccc3)ns2)CC1 | 64% | 11% | 
110 nM | CCCc1nsc(N2CCN(C(=O)[C@@H]3CN[C@H](C(=O)N4CCCC4)C3)CC2)n1 | 81% | 48% | 
450 nM | Cc1nsc(C2CCN(C(=O)[C@@H]3CN[C@H](C(=O)N4CCCC4)C3)CC2)n1 |  |  | 
140 nM | O=C([C@@H]1CN[C@H](C(=O)N2CCCC2)C1)N1CCN(c2nc(C(F)(F)F)ns2)CC1 | 91% | 54% | 
49 nM | COCc1nsc(N2CCN(C(=O)[C@@H]3CN[C@H](C(=O)N4CCCC4)C3)CC2)n1 | 52% | 41% | 
320 nM | Cc1cnc(N2CCN(C(=O)[C@@H]3CN[C@H](C(=O)N4CCCC4)C3)CC2)s1 |  |  | 
69 nM | Cc1nsc(N2CCN(C(=O)[C@H]3C[C@@H](C(=O)N4CCCC4)N[C@H]3C)CC2)n1 | 89% | 74% | 
58 nM | Cc1nsc(N2CCN(C(=O)[C@@H]3CN[C@H](C(=O)N4CCCC4)C3)CC2)n1 | 84% | 53% | 
510 nM | Cc1nc(N2CCN(C(=O)[C@@H]3CN[C@H](C(=O)N4CCCC4)C3)CC2)sc1C |  |  | 
760 nM | Cc1nsc(N2CCCN(C(=O)[C@@H]3CN[C@H](C(=O)N4CCCC4)C3)CC2)n1 |  |  | 
76 nM | Cc1nsc(N2CCN(C(=O)[C@@H]3CN[C@H](C(=O)N4CCSC4)C3)CC2)n1 | 91% | 75% | 
960 nM | Cc1nc(N2CCN(C(=O)[C@@H]3CN[C@H](C(=O)N4CCCC4)C3)CC2)no1 |  |  | 
190 nM | CC(C)c1nsc(N2CCN(C(=O)[C@@H]3CN[C@H](C(=O)N4CCCC4)C3)CC2)n1 | 85% | 43% | 
